Experimental data reported in ChEMBL document CHEMBL1143736, “Synthesis and antimycobacterial activity of 4-(5-substituted-1,3,4-oxadiazol-2-yl)pyridines” (Bioorg Med Chem, 2007).
In brackets after ≈: the same amount, converted by molar mass.

Columns and labels:
[1] = system: Mycobacterium tuberculosis; assay: Antimycobacterial activity against Mycobacterium tuberculosis H37Rv; format: functional
How it was run: (§1)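 Modified microplate Alamar Blue assay (MABA). Inoculum came from a log-phase culture matched to McFarland 1, diluted 1:50 in Middlebrook 7H9 to 6 × 10^6 CFU/mL, and prepared just before inoculation.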

[2] = system: Mycobacterium tuberculosis; assay: Antimycobacterial activity against drug-sensitive Mycobacterium tuberculosis CIBIN 687 isolates; format: functional; how it was run: as §1
[3] = system: Mycobacterium tuberculosis; assay: Antimycobacterial activity against drug-sensitive Mycobacterium tuberculosis CIBIN 650 isolates; format: functional; how it was run: as §1
Vero = assay: Cytotoxicity against Vero cells; format: cell-based; settings: Chlorocebus sabaeus
How it was run: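 Vero cells in DMEM with 10% FBS (1.5 × 10^5 cells/mL) grown 24 h at 36.5 °C, 5% CO2; medium renewed, compounds (DMSO stocks) added in triplicate at 100–0.390 µg/mL by two-fold serial dilution, 24 h. Cells trypsinized, trypan blue stained, 100 counted for % dead, corrected against untreated controls (2.5% DMSO); IC50 by probit; three independent experiments, mean ± SE.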

[4] = Toxicity against adherent human PBMC; format: cell-based
How it was run: (§2)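 PBMC from one healthy volunteer, isolated at room temperature, in RPMI 1640 + 10% FBS at 1 × 10^6 cells/mL; compounds tested in quintuplicate, 24 h. Non-adherent cells taken with supernatant, adherent cells recovered with trypsin–EDTA, each fraction pelleted (600g, 5 min) and read separately; IC50 per fraction.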

[5] = Toxicity against non-adherent human PBMC; format: cell-based; how it was run: as §2
PBMC = assay: Survival of adherent human PBMC at 100 ug/mL; format: functional; settings: read-out: Survival
How it was run: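 PBMC came from one healthy volunteer, isolated at room temperature, and were plated at 1 × 10^6 cells/mL in RPMI 1640 + 10% FBS. Compound was added in quintuplicate and incubated 24 h. Both fractions were pelleted at 600g for 5 min.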

SMILES: FC(F)(F)c1nnc(-c2ccncc2)o1
- MIC [1]: 37.2 µM (≈ 8.01 µg/mL)
- MIC [2]: 37.2 µM (≈ 8.01 µg/mL)
- MIC [3]: 37.2 µM (≈ 8.01 µg/mL)

SMILES: CN[C@@H]1[C@H](O[C@H]2[C@H](O[C@H]3[C@H](O)[C@@H](O)[C@H](N=C(N)N)[C@@H](O)[C@@H]3N=C(N)N)O[C@@H](C)[C@]2(O)C=O)O[C@@H](CO)[C@H](O)[C@H]1O (stereo in doubt) [STREPTOMYCIN]
- IC50 (Vero): > 100 µM
- MIC [1]: 0.86 µM (≈ 0.5 µg/mL)
- MIC [3]: 0.1 µM (≈ 0.0582 µg/mL)

SMILES: O=[N+]([O-])c1ccccc1-c1nnc(-c2ccncc2)o1
- IC50 (Vero): 32.4 µM
- MIC [1]: 7.46 µM (≈ 2 µg/mL)
- MIC [2]: 3.73 µM (≈ 1 µg/mL)
- MIC [3]: 7.46 µM (≈ 2 µg/mL)

SMILES: c1ccc(-c2nnc(-c3ccncc3)o2)cc1
- IC50 (Vero): 67.8 µM
- MIC [1]: 8.97 µM (≈ 2 µg/mL)
- MIC [2]: 4.48 µM (≈ 1 µg/mL)
- MIC [3]: 8.97 µM (≈ 2 µg/mL)

SMILES: c1cc(-c2nnc(-c3ccncc3)o2)ccn1
- IC50 (Vero): 92.4 µM
- MIC [1]: 8.93 µM (≈ 2 µg/mL)
- MIC [2]: 4.46 µM (≈ 1 µg/mL)
- MIC [3]: 8.93 µM (≈ 2 µg/mL)

SMILES: CCCCCCCCCCCCCCCc1nnc(-c2ccncc2)o1
- IC50 (Vero): 95.5 µM
- IC50 [4]: 125 µg/mL (≈ 350 µM)
- MIC [1]: 0.35 µM (≈ 0.125 µg/mL)
- IC50 [5]: 15.8 µg/mL (≈ 44.3 µM)
- MIC [2]: 0.7 µM (≈ 0.25 µg/mL)
- MIC [3]: 0.09 µM (≈ 0.0322 µg/mL)

SMILES: COc1cc(-c2nnc(-c3ccncc3)o2)cc(OC)c1OC
- IC50 (Vero): 250 µM
- MIC [1]: 14.1 µM (≈ 4.42 µg/mL)
- MIC [2]: 3.53 µM (≈ 1.11 µg/mL)
- MIC [3]: 7.06 µM (≈ 2.21 µg/mL)

SMILES: CO[C@H]1/C=C/O[C@@]2(C)Oc3c(C)c(O)c4c(O)c(c(/C=N/N5CCN(C)CC5)c(O)c4c3C2=O)NC(=O)/C(C)=C\C=C\[C@H](C)[C@H](O)[C@@H](C)[C@@H](O)[C@@H](C)[C@H](OC(C)=O)[C@@H]1C [RIFAMPIN]
- IC50 (Vero): > 100 µM
- MIC [1]: 0.07 µM (≈ 0.0576 µg/mL)

SMILES: O=[N+]([O-])c1cc(-c2nnc(-c3ccncc3)o2)cc([N+](=O)[O-])c1
- IC50 (Vero): 77.1 µM
- MIC [1]: 25.5 µM (≈ 8 µg/mL)
- MIC [2]: 6.39 µM (≈ 2 µg/mL)
- MIC [3]: 25.5 µM (≈ 8 µg/mL)

SMILES: NNC(=O)c1ccncc1 [ISONIAZID]
- IC50 (Vero): 39.8 µM
- IC50 [4]: > 100 µg/mL
- MIC [1]: 0.44 µM (≈ 0.0603 µg/mL)
- IC50 [5]: 87.1 µg/mL (≈ 635 µM)
- viability at 100 µg/mL (PBMC): > 95%
- MIC [2]: 0.91 µM (≈ 0.125 µg/mL)
- MIC [3]: 0.91 µM (≈ 0.125 µg/mL)

SMILES: ClCc1nnc(-c2ccncc2)o1
- IC50 (Vero): 64.6 µM
- MIC [1]: 41 µM (≈ 8.03 µg/mL)
- MIC [2]: 41 µM (≈ 8.03 µg/mL)
- MIC [3]: 41 µM (≈ 8.03 µg/mL)

SMILES: CC[C@@H](CO)NCCN[C@@H](CC)CO [ETHAMBUTOL]
- IC50 (Vero): > 100 µM
- MIC [1]: 9.8 µM (≈ 2 µg/mL)

SMILES: O=[N+]([O-])c1ccc(-c2nnc(-c3ccncc3)o2)cc1
- MIC [1]: 29.9 µM (≈ 8.01 µg/mL)
- MIC [2]: 29.9 µM (≈ 8.01 µg/mL)
- MIC [3]: 29.9 µM (≈ 8.01 µg/mL)

SMILES: Cc1nnc(-c2ccncc2)o1
- MIC [1]: 49.7 µM (≈ 8.01 µg/mL)
- MIC [2]: 6.21 µM (≈ 1 µg/mL)
- MIC [3]: 49.7 µM (≈ 8.01 µg/mL)

SMILES: CN(C)c1ccc(-c2nnc(-c3ccncc3)o2)cc1
- IC50 (Vero): 50.4 µM
- MIC [1]: 3.76 µM (≈ 1 µg/mL)
- MIC [2]: 3.76 µM (≈ 1 µg/mL)
- MIC [3]: 30 µM (≈ 8 µg/mL)

SMILES: CCCCCCCCCCCCCCCCCc1nnc(-c2ccncc2)o1
- IC50 (Vero): 86.7 µM
- IC50 [4]: 312 µg/mL (≈ 810 µM)
- MIC [1]: 0.65 µM (≈ 0.251 µg/mL)
- IC50 [5]: 45.4 µg/mL (≈ 118 µM)
- MIC [2]: 0.65 µM (≈ 0.251 µg/mL)
- MIC [3]: 0.16 µM (≈ 0.0617 µg/mL)
